Assay outcomes from PubChem.
M5 ag: agonists of human muscarinic M5 receptor (CHRM5); P08912; CHO-K1 hM5 cells, Fluo-8 calcium fluorescence; 0% DMSO wells, 100% maximal acetylcholine response; activation, % at 3 µM; 360,000 compounds, 0.19% hits; AID 624037;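 active means activation above the run's mean over test compounds plus 3 SD, cut at about 23% in these data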;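 further: signal is peak over basal fluorescence ratio across the kinetic read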
Target sequence (P08912 whole entry, looked up): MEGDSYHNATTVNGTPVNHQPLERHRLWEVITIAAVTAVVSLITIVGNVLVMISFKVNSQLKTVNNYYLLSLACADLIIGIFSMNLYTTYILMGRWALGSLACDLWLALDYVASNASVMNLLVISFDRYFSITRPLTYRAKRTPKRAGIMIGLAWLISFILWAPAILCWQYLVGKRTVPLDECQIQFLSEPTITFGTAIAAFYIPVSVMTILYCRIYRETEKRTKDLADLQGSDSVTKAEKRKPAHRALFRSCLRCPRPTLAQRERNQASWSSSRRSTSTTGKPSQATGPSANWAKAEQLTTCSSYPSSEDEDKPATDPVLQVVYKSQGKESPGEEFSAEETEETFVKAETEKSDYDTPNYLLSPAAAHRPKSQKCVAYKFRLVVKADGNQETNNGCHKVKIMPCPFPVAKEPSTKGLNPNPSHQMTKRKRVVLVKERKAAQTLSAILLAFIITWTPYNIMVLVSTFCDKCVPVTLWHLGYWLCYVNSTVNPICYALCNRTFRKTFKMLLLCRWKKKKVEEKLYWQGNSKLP
M4 antag: antagonists of human muscarinic M4 receptor (CHRM4) | 360,000 compounds, 0.73% hits | AID 624125 | inhibition, % at 3 µM | CHO-hM4 cells, ACh EC80, Fluo-8 calcium fluorescence;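 active means inhibition above its plate's cutoff, the mean inhibition of sample wells plus 3 SD, cut at about 27% in these data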;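 further: 0% = acetylcholine EC80 with DMSO and 100% = DMSO without agonist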
M4 PAM: positive allosteric modulators of human muscarinic M4 receptor; CHO-K1 hM4/Gqi5, Fluo-8 calcium fluorescence, ACh EC20; 0% = ACh EC20, 100% = maximal ACh; 360,000 compounds, 0.4% hits; P08173; activation, % at 3 µM; AID 624126;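 active means activation above its plate's cutoff, the mean activation of sample wells plus 3 SD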
M5 antag: CHRM5 antagonism in calcium assay; P08912; CHO-hM5 cells, Fluo-8 calcium fluorescence, ACh EC80; inhibition, % at 3 µM; 360,000 compounds, 0.59% hits;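 active means inhibition above a per-plate cutoff, the mean of that plate's test compounds plus 3 SD, cut at about 27% in these data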;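 further: 0% = acetylcholine EC80 with DMSO and 100% = DMSO without agonist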
M4 ag: CHRM4 agonism in calcium assay; 360,000 compounds, 0.14% hits; AID 624127; P08173; activation, % at 3 µM; CHO-K1 hM4/Gqi5, Fluo-8 calcium fluorescence; vehicle 0%, full acetylcholine response 100%;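 active means activation above the run mean over all test wells plus 3 SD, cut at about 32% in these data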;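 further: peak over basal fluorescence ratio per well then scaled between controls; 0% = DMSO wells and 100% = acetylcholine at EC100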
CHRM5 PAM: positive allosteric modulators of human muscarinic M5 receptor | P08912 | CHO-K1 hM5, Fluo-8 calcium, ACh EC20 PAM; 0% = ACh EC20, 100% = ACh EC100 | activation, % at 3 µM | 360,000 compounds, 0.3% hits;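 active means activation above the run cutoff, the mean activation of all test compounds plus 3 SD, cut at about 18% in these data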
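Measured by: Fluo-8 calcium fluorescence; material: human M5 receptor in CHO-K1 cells; schedule: Post-acetylcholine fluorescence recording 140 s; benchmarks: low control EC20 acetylcholine (0%), high control EC100 acetylcholine (100%); read-out: Max/basal fluorescence ratio as % of EC20–EC100 ACh window; compound: single dose, 3 µM nominal final test concentration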
An asterisk follows results filed as active. Rows were chosen to be rich in hits. Some 1.9% of all compounds tested hit in one or more screens of this group.

SMILES	M5 ag	M4 antag	M4 PAM	M5 antag	M4 ag	CHRM5 PAM
Cc1c(C(=O)O)sc(S(=O)(=O)N2CCN(C(=O)CC(C)c3ccccc3)CC2)c1C(=O)O (stereo not drawn)	6	0	-2	3	1	-9
CCCN(CCC)Cc1c(C(=O)N/N=C/c2ccco2)nnn1-c1nonc1N	-4	0	3	27*	1	-8
Cc1ccc(NC(=O)c2cc([N+](=O)[O-])ccc2N2CCOCC2)cc1C	-2	8	-3	-6	1	4
Cc1cccc(N2CCN(C(=S)NCCc3ccccc3)CC2)c1C	1	6	-5	6	1	-4
O=C(NCCSCc1ccccc1)c1ccc(C2SCC(=O)N2Cc2ccccc2)cc1 (stereo not drawn)	-6	34*	-18	14	9	-24
CN(C)c1ccc(/C=C(/C#N)C(=O)NCc2ccccc2)o1	25*	3	-7	15	9	-16
CC1=C(O)C(=O)C(c2c(C)cc(C)c(Br)c2C)=C(O)C1=O	7	-1	0	-7	1	3
CSCC[C@H](NC(=O)c1ccc2ccccc2c1)C(=O)N1CCC2(CC1)NCCc1[nH]cnc12	-6	18	-13	27*	0	-6
CCOc1ncccc1C(=O)Nc1cc(S(=O)(=O)N2CCOCC2)ccc1N1CCCC1	-3	-1	-9	16	14	-8
CN1CCC2(CC1)N=C(c1ccc(F)cc1)C(=S)N2C(=O)c1ccccc1	-8	-1	6	40*	2	-19
CC(C)CC1NC(=O)c2cc3ccccc3cc2-n2c1nc1cc(Cl)ccc1c2=O (stereo not drawn)	0	-9	2	-10	0	11
Cc1cc(C)n2nc(C(=O)N/N=C/c3cccc(Cl)c3)nc2n1	0	1	32*	2	1	-3
CCn1c(=O)c2cc(C(=O)NCCN(C)C)sc2c2ccccc21	-4	-4	-4	-11	1	19*
CC(=O)c1sc(NC(=O)CCS(=O)(=O)c2ccc(F)cc2)nc1C	1	-5	-2	-1	1	-6
CCOc1ccc(-c2c(C(=O)N/N=C/c3ccc(Cl)cc3)nnn2-c2nonc2N)cc1	6	-12	3	3	8	8
Cc1nc2c(=O)n(C)c(=O)n(C)c2nc1Cl	-3	25	-12	28*	-2	-12
CCOc1ccc(/C=N/OCC(=O)Nc2ccc3c(c2)OCO3)cc1	1	-8	0	3	5	0
CCOC(=O)c1ccc(NC(=O)c2nc[nH]c2C(=O)NCCCNC(=O)c2[nH]cnc2C(=O)Nc2ccc(C(=O)OCC)cc2)cc1	3	-6	4	2	1	8
CCN(CC)C(=O)CSc1nc2ccccc2c(=O)n1OC(C)C	4	-9	19	-15	-3	23*
COc1ccc(CNC(=O)C(c2ccc(C)cc2)N(Cc2cccs2)C(=O)c2ccc3c(c2)OCCO3)cc1 (stereo not drawn)	4	32*	-12	24	24	-23
Cc1ccc(S(=O)(=O)c2ccc([N+](=O)[O-])o2)cc1	-8	36*	-5	19	0	-1
CC(C)(C)OC(=O)N[C@@H](Cc1ccccc1)c1nnc(SCC(N)=O)o1	2	-7	-12	2	0	-1
O=C(c1cnc(Cc2c[nH]c3ccccc23)c(I)c1)N1CCCCC1	2	-13	-4	0	8	-3
COc1ccccc1NC(=O)Cc1nnc(SCC(=O)NC2CCCCC2C)n1C (stereo not drawn)	-3	3	-2	31*	2	-8
Cn1c(SCc2ccc(Br)cc2)nc2ccccc2c1=O	1	8	-6	8	5	-10
CCN1CCN(c2ccc(NC(=O)c3ccccc3F)cc2Cl)CC1	-18	16	-13	12	0	-26
CN(C(=O)c1cccc(NC(=O)Cc2ccc(NC(=O)C3CCCN(C(=O)C4CCC4)C3)cc2)c1)C1CCCCC1 (stereo not drawn)	-2	-15	-4	2	4	-9
